{"data": "Experimental data from different studies", "PBRM1 bromodomain": "Protein polybromo-1, bromodomain (PBRM1, Homo sapiens, UniProt Q86U86)", "ADORA2B": "Adenosine receptor A2b (ADORA2B, Homo sapiens, UniProt P29275)", "Melanocortin receptor 3": "Melanocortin receptor 3 (Mus musculus, UniProt P33033)", "BRD2 BD2": "Bromodomain-containing protein 2, BD2 (BRD2, Homo sapiens, UniProt P25440)", "note": "Protocols differ between the studies behind these lines."}
{"Compound": "Cc1ncsc1-c1ccc(CNC(=O)[C@@H]2C[C@@H](O)CN2C(=O)[C@@H](NC(=O)C2(F)CC2)C(C)(C)C)c(OCCOc2ccc(CN3CCN(c4cc(-c5ccccc5O)nnc4N)CC3)cc2)c1", "target": "PBRM1 bromodomain", "assay": "binding, SPR", "quantity": "Kd", "value": "0.83 µM"}
{"Compound": "CC#CC(=O)N1CC[C@@H](n2cc(-c3ccc(Oc4c(F)cccc4F)cc3)c3c(N)n[nH]c(=O)c32)C1", "target": "Tyrosine-protein kinase Tec (TEC, Homo sapiens, UniProt P42680)", "assay": "binding, competition with immobilised ligand", "quantity": "Kd", "value": "0.004 µM"}
{"Compound": "CCNC(=O)[C@H]1O[C@@H](n2cnc3c(N)nc(NN=C[C@H]4CCC=CO4)nc32)[C@H](O)[C@@H]1O", "target": "ADORA2B", "assay": "GTPγS binding, agonist", "setting": "cell membranes", "quantity": "EC50", "value": "13.2 µM"}
{"Compound": "Cc1ncsc1-c1ccc(CNC(=O)[C@@H]2C[C@H](O)CN2C(=O)[C@@H](NC(=O)C2(F)CC2)C(C)(C)C)c(OCCc2ccc(CN3CCN(c4cc(-c5ccccc5O)nnc4N)CC3)cc2)c1", "target": "PBRM1 bromodomain", "assay": "binding, SPR", "quantity": "Kd", "value": "1.2 µM"}
{"Compound": "CSCC[C@H](NC(=O)[C@@H](NC(=O)[C@@H](N)Cc1ccc(O)cc1)C(C)C)C(=O)NCC(=O)N[C@@H](Cc1c[nH]cn1)C(=O)N[C@@H](Cc1ccccc1)C(=O)O", "target": "Melanocortin receptor 3", "assay": "reporter gene, agonist", "quantity": "EC50", "value": "> 100 µM"}
{"Compound": "c1cncc(-c2cccc(Nc3nccc(NC4CCCCC4)n3)c2)c1", "target": "Tyrosine-protein kinase JAK1, JH2 (JAK1, Homo sapiens, UniProt P23458)", "assay": "binding, competition with immobilised ligand", "quantity": "Kd", "value": "0.29 µM"}
{"Compound": "C#CCN1CCCn2c1nc1c2c(=O)n(C)c(=O)n1C", "target": "ADORA2B", "assay": "ligand displacement, radioligand", "setting": "cell membranes", "quantity": "Ki", "value": "> 10 µM"}
{"Compound": "N=C(N)NCCC[C@H](NC(=O)[C@H](CC(=O)O)NC(=O)[C@H](Cc1c[nH]c2ccccc12)NC(=O)[C@H](CCCNC(=N)N)NC(=O)[C@@H](N)Cc1ccccc1)C(=O)N[C@@H](Cc1ccccc1)C(=O)O", "target": "Melanocortin receptor 3", "assay": "reporter gene, agonist", "quantity": "EC50", "value": "20.4 µM"}
{"Compound": "N[C@@H](CCC(=O)O)C(=O)O", "target": "Metabotropic glutamate receptor 8 (Grm8, Rattus norvegicus, UniProt P70579)", "assay": "calcium signal, agonist", "quantity": "EC50", "value": "0.77 µM"}
{"Compound": "CN1CCCn2c1nc1c2c(=O)n(C)c(=O)n1C", "target": "ADORA2B", "assay": "ligand displacement, radioligand", "setting": "cell membranes", "quantity": "Ki", "value": "> 10 µM"}
{"Compound": "N=C(N)NCCC[C@H](NC(=O)[C@@H](N)CC(=O)O)C(=O)N[C@@H](Cc1ccccc1)C(=O)O", "target": "Melanocortin receptor 3", "assay": "reporter gene, agonist", "quantity": "EC50", "value": "> 100 µM"}
{"Compound": "CCCCCCN1CCCn2c1nc1c2c(=O)n(C)c(=O)n1C", "target": "ADORA2B", "assay": "ligand displacement, radioligand", "setting": "cell membranes", "quantity": "Ki", "value": "> 10 µM"}
{"Compound": "N=C(N)NCCC[C@H](NC(=O)[C@H](CC(=O)O)NC(=O)[C@@H](N)Cc1c[nH]c2ccccc12)C(=O)N[C@@H](Cc1ccccc1)C(=O)NCC(=O)O", "target": "Melanocortin receptor 3", "assay": "reporter gene, agonist", "quantity": "EC50", "value": "> 100 µM"}
{"Compound": "Cc1noc(C)c1-c1ccc(-c2nc3cnccn3c2NC(C)(C)C)cc1", "target": "BRD2 BD2", "assay": "cell-free assay, competition with immobilised ligand", "quantity": "Kd", "value": "0.095 µM"}
{"Compound": "Cc1cc2ccccc2n1CCNC(=O)c1ccc(N2CCCCC2)cc1", "target": "Prostaglandin E2 receptor EP2 subtype (PTGER2, Homo sapiens, UniProt P43116)", "assay": "cAMP, antagonist, TR-FRET", "quantity": "Kb", "value": "~0.01 µM"}
{"Compound": "CCCCCCCCCCCCC/C=C/[C@@H](O)[C@@H](N)COP(=O)(O)O", "target": "Potassium channel subfamily K member 2 (KCNK2, Homo sapiens, UniProt O95069)", "assay": "binding, BRET", "quantity": "Kd", "value": "> 500 µM"}
{"Compound": "N=C(N)NCCC[C@H](NC(=O)[C@@H](N)CC(=O)O)C(=O)N[C@@H](Cc1ccccc1)C(=O)NCC(=O)O", "target": "Melanocortin receptor 3", "assay": "reporter gene, agonist", "quantity": "EC50", "value": "> 100 µM"}
{"Compound": "CCCN1CCCn2c1nc1c2c(=O)n(C)c(=O)n1C", "target": "ADORA2B", "assay": "ligand displacement, radioligand", "setting": "cell membranes", "quantity": "Ki", "value": "> 10 µM"}
{"Compound": "CCCCN1CCC(COC(=O)c2ccc(N)c(OC)c2)CC1", "target": "5-hydroxytryptamine receptor 4 (HTR4, Homo sapiens, UniProt Q13639)", "assay": "ligand displacement, radioligand", "quantity": "Ki", "value": "0.0011 µM"}
{"Compound": "CCN1CCCn2c1nc1c2c(=O)n(C)c(=O)n1C", "target": "ADORA2B", "assay": "ligand displacement, radioligand", "setting": "cell membranes", "quantity": "Ki", "value": "> 10 µM"}
{"Compound": "N=C(N)NCCC[C@H](NC(=O)[C@H](CC(=O)O)NC(=O)[C@H](Cc1c[nH]c2ccccc12)NC(=O)[C@H](CCCNC(=N)N)NC(=O)[C@@H](N)Cc1ccccc1)C(=O)N[C@@H](Cc1ccccc1)C(=O)NCC(=O)O", "target": "Melanocortin receptor 3", "assay": "reporter gene, agonist", "quantity": "EC50", "value": "> 100 µM"}
{"Compound": "CCCCN1CCC(COC(=O)c2ccc(N)c(OCF)c2)CC1", "target": "Beta-3 adrenergic receptor (ADRB3, Homo sapiens, UniProt P13945)", "assay": "cell-free assay, radioligand", "quantity": "Ki", "value": "> 10 µM"}
{"Compound": "CC(C)CCCC(C)N1CCCn2c1nc1c2c(=O)n(C)c(=O)n1C (stereo not drawn)", "target": "ADORA2B", "assay": "ligand displacement, radioligand", "setting": "cell membranes", "quantity": "Ki", "value": "> 10 µM"}
{"Compound": "CSCC[C@H](NC(=O)[C@@H](NC(=O)[C@@H](N)Cc1ccc(O)cc1)C(C)C)C(=O)NCC(=O)N[C@@H](Cc1c[nH]cn1)C(=O)N[C@@H](Cc1ccccc1)C(=O)N[C@@H](CCCNC(=N)N)C(=O)N[C@@H](Cc1c[nH]c2ccccc12)C(=O)N[C@@H](CC(=O)O)C(=O)N[C@@H](CCCNC(=N)N)C(=O)O", "target": "Melanocortin receptor 3", "assay": "reporter gene, agonist", "quantity": "EC50", "value": "0.036 µM"}
{"Compound": "CC(=O)N[C@H](C(=O)N1C[C@H](O)C[C@H]1C(=O)NCc1ccc(-c2scnc2C)cc1)C(C)(C)SCCCCCCNC(=O)C[C@@H]1N=C(c2ccc(Cl)cc2)c2c(sc(C)c2C)-n2c(C)nnc21", "target": "BRD2 BD2", "assay": "binding, ITC", "quantity": "Kd", "value": "0.094 µM"}
{"Compound": "N=C(N)NCCC[C@H](NC(=O)[C@H](CC(=O)O)NC(=O)[C@H](Cc1c[nH]c2ccccc12)NC(=O)[C@H](CCCNC(=N)N)NC(=O)[C@H](Cc1ccccc1)NC(=O)[C@@H](N)Cc1c[nH]cn1)C(=O)N[C@@H](Cc1ccccc1)C(=O)O", "target": "Melanocortin receptor 3", "assay": "reporter gene, agonist", "quantity": "EC50", "value": "6.6 µM"}
{"Compound": "CC(C)CN1CCCn2c1nc1c2c(=O)n(C)c(=O)n1C", "target": "ADORA2B", "assay": "ligand displacement, radioligand", "setting": "cell membranes", "quantity": "Ki", "value": "> 10 µM"}
